The record followed here is ChEMBL document CHEMBL1155272, “Nucleoside-5'-monophosphates as prodrugs of adenosine A2A receptor agonists activated by ecto-5'-nucleotidase” (J Med Chem, 2009).

The experiment deals with T1, 5'-nucleotidase (Rattus norvegicus) (UniProt P21588).
T1 sequence (whole entry): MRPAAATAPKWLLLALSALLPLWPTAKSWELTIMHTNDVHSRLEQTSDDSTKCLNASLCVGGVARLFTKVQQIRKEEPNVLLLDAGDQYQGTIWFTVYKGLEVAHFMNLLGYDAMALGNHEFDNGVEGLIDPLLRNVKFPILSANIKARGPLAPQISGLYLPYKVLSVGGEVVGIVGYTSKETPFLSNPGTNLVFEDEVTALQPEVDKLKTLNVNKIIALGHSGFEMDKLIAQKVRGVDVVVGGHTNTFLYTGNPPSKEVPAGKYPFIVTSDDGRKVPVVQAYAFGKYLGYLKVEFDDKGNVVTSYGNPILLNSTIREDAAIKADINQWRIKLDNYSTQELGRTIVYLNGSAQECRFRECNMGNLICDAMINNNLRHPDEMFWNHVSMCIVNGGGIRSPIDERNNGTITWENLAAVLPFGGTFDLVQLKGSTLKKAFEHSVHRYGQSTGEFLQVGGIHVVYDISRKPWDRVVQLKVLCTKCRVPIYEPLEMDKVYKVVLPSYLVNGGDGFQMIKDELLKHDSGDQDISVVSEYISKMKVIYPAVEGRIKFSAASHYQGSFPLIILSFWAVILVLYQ
Put plainly: Activity at rat recombinant ecto-5'-nucleotidase expressed in baculovirus-infected insect Sf9 cells co-transfected with soluble glutathione-S-transferase assessed as compound dephosphorylation by capillary electrophoresis relative to AMP. Set-up: concentration or dose not given beside the values. The method, boiled down:
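Purified GST-rat ecto-5'-NT fusion protein (baculovirus/insect cells, glutathione-agarose purified). 500 μM nucleoside monophosphate in 10 mM Hepes pH 7.4, 2 mM MgCl2, 1 mM CaCl2; 37 °C, 20 min; stopped at 99 °C for 5 min. Nucleoside product quantified by capillary electrophoresis (borate pH 9.1, UV 232 nm). Dephosphorylation expressed relative to AMP (100%). Two experiments, triplicate injections.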

Consider `Nc1nc(SCCC2OCCO2)nc2c1ncn2[C@@H]1O[C@H](COP(=O)(O)O)[C@@H](O)[C@H]1O`, for which the Activity came to 104%. Consider `Nc1nc(SCCc2ccccc2)nc2c1ncn2[C@@H]1O[C@H](COP(=O)(O)O)[C@@H](O)[C@H]1O`, for which the Activity amounted to 0%. Consider `C=CCSc1nc(N)c2ncn([C@@H]3O[C@H](COP(=O)(O)O)[C@@H](O)[C@H]3O)c2n1`, for which the Activity was 0%. With `Nc1nc(SC2CCCCC2)nc2c1ncn2[C@@H]1O[C@H](COP(=O)(O)O)[C@@H](O)[C@H]1O`, the Activity was determined as 28%. `Nc1nc(SCC2CCCCC2)nc2c1ncn2[C@@H]1O[C@H](COP(=O)(O)O)[C@@H](O)[C@H]1O`: the Activity was 71%.

Turning to `Nc1nc(SC2CCCC2)nc2c1ncn2[C@@H]1O[C@H](COP(=O)(O)O)[C@@H](O)[C@H]1O`, the Activity came to 71%. For `CCCCCCSc1nc(N)c2ncn([C@@H]3O[C@H](COP(=O)(O)O)[C@@H](O)[C@H]3O)c2n1` the value was 84%; for `Nc1nc(SCCC2COCCO2)nc2c1ncn2[C@@H]1O[C@H](COP(=O)(O)O)[C@@H](O)[C@H]1O` (some centres not stated), 67%. Regarding `Nc1nc(SCCC2CCCCC2)nc2c1ncn2[C@@H]1O[C@H](COP(=O)(O)O)[C@@H](O)[C@H]1O`, the Activity is 96%.

Take `Nc1nc(SCc2ccccc2)nc2c1ncn2[C@@H]1O[C@H](COP(=O)(O)O)[C@@H](O)[C@H]1O`: the Activity is 0%. Consider `C#CCSc1nc(N)c2ncn([C@@H]3O[C@H](COP(=O)(O)O)[C@@H](O)[C@H]3O)c2n1`, for which the Activity was 0%. With `CCCSc1nc(N)c2ncn([C@@H]3O[C@H](COP(=O)(O)O)[C@@H](O)[C@H]3O)c2n1`, the Activity is 47%.
